pIC50: −log10 of the molar value. Some results are limits rather than exact numbers.

The values below come from ChEMBL document CHEMBL2390836, “Synthesis and antitumor activities of naturally occurring oleanolic acid triterpenoid saponins and their derivatives” (Eur J Med Chem, 2013).

Common to all, as to type: functional, cell-based
For test [1], the system named is A549. As to the kind of experiment: Cytotoxicity against human A549 cells after 72 hrs by sulforhodamine B assay. The settings on record: A549, 72 h. The essentials:
(§1)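 Cells seeded in 96-well plates and exposed in triplicate to a concentration gradient at 37 °C for 72 h. Total protein staining with sulforhodamine B was the read-out. IC50 was calculated by the Logit method from at least three independent experiments.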

The test system of test [2] is HL-60. As to the kind of experiment: Cytotoxicity against human HL60 cells after 72 hrs by MTT assay. The settings on record: HL-60, 72 h. The essentials:
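HL-60 human promyelocytic leukemia cells were plated in 96 wells and treated in triplicate with graded concentrations at 37 °C for 72 h. Viability was read by MTT reduction. IC50 was obtained by the Logit method from at least three independent experiments.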

Test [3] deals with A-375. As to the kind of experiment: Cytotoxicity against human A375 cells after 72 hrs by sulforhodamine B assay. The settings on record: A-375, 72 h. The method, boiled down:
as §1

Consider `C[C@@H]1O[C@@H](O[C@H]2[C@H](O[C@H]3CC[C@]4(C)[C@H]5CC=C6[C@@H]7CC(C)(C)CC[C@]7(C(=O)O)CC[C@@]6(C)[C@]5(C)CC[C@H]4C3(C)C)OC[C@@H](O)[C@@H]2O)[C@H](O)[C@H](O[C@@H]2O[C@H](CO)[C@@H](O)[C@H](O)[C@H]2O)[C@H]1O`, for which the pIC50 was 4.83 in test [1], 5.34 in test [2] and 5.26 in test [3].
On to `C[C@@H]1O[C@@H](O[C@H]2[C@H](O[C@H]3CC[C@]4(C)[C@H]5CC=C6[C@@H]7CC(C)(C)CC[C@]7(C(=O)O[C@@H]7O[C@H](CO[C@@H]8O[C@H](CO)[C@@H](O)[C@H](O)[C@H]8O)[C@@H](O)[C@H](O)[C@H]7O)CC[C@@]6(C)[C@]5(C)CC[C@H]4C3(C)C)OC[C@@H](O)[C@@H]2O)[C@H](O)[C@H](O[C@@H]2O[C@H](CO)[C@@H](O[C@@H]3O[C@H](CO)[C@@H](O)[C@H](O)[C@H]3O)[C@H](O)[C@H]2O)[C@H]1O`, for which the pIC50 in test [1], in test [2] and in test [3] was less than 4.70 throughout.
In the case of `C[C@@H]1O[C@@H](O[C@H]2[C@H](O[C@H]3CC[C@]4(C)[C@H]5CC=C6[C@@H]7CC(C)(C)CC[C@]7(C(=O)O)CC[C@@]6(C)[C@]5(C)CC[C@H]4C3(C)C)OC[C@H](O[C@@H]3O[C@H](CO)[C@@H](O)[C@H](O)[C@H]3O)[C@@H]2O)[C@H](O)[C@H](O[C@@H]2O[C@H](CO)[C@@H](O[C@@H]3O[C@H](CO)[C@@H](O)[C@H](O)[C@H]3O)[C@H](O)[C@H]2O)[C@H]1O`, the figures for the pIC50 in test [1], in test [2] and in test [3] were 5.21, 5.51 and 5.46, respectively.
As for `C[C@@H]1O[C@@H](O[C@H]2[C@@H](O[C@H]3CC[C@]4(C)[C@H]5CC=C6[C@@H]7CC(C)(C)CC[C@]7(C(=O)O)CC[C@@]6(C)[C@]5(C)CC[C@H]4C3(C)C)OC[C@H](O)[C@@H]2O)[C@H](O)[C@H](O)[C@H]1O`, the pIC50 in test [1], in test [2] and in test [3] was less than 4.70 each time.
For the molecule `C[C@@H]1O[C@@H](O[C@H]2[C@H](O[C@H]3CC[C@]4(C)[C@H]5CC=C6[C@@H]7CC(C)(C)CC[C@]7(C(=O)O)CC[C@@]6(C)[C@]5(C)CC[C@H]4C3(C)C)OC[C@H](O)[C@@H]2O)[C@H](O)[C@H](O[C@@H]2O[C@H](CO)[C@@H](O[C@@H]3O[C@H](CO)[C@@H](O)[C@H](O)[C@H]3O)[C@H](O)[C@H]2O)[C@H]1O`, the pIC50 in test [1] is 5.10; in test [2], 5.46; in test [3], 5.23.
In the case of `C[C@@H]1O[C@@H](O[C@H]2[C@H](O[C@H]3CC[C@]4(C)[C@H]5CC=C6[C@@H]7CC(C)(C)CC[C@]7(C(=O)O)CC[C@@]6(C)[C@]5(C)CC[C@H]4C3(C)C)OC[C@H](O)[C@@H]2O)[C@H](O)[C@H](O[C@@H]2OC[C@@H](O)[C@H](O)[C@H]2O)[C@H]1O`, the negative logarithm of the IC50 (pIC50) in test [1] was 4.81; in test [2], 5.47; in test [3], 5.05.
On to `C[C@@H]1O[C@@H](O[C@H]2[C@H](O[C@H]3CC[C@]4(C)[C@H]5CC=C6[C@@H]7CC(C)(C)CC[C@]7(C(=O)O)CC[C@@]6(C)[C@]5(C)CC[C@H]4C3(C)C)O[C@H](CO)[C@H](O)[C@@H]2O)[C@H](O)[C@H](O)[C@H]1O`, for which the pIC50 in test [1] is 4.91; in test [2] it was 5.60; in test [3], 5.29.
As to `C[C@@H]1O[C@@H](O[C@@H]2[C@@H](O)[C@H](O[C@H]3CC[C@]4(C)[C@H]5CC=C6[C@@H]7CC(C)(C)CC[C@]7(C(=O)O)CC[C@@]6(C)[C@]5(C)CC[C@H]4C3(C)C)O[C@H](CO)[C@H]2O)[C@H](O)[C@H](O)[C@H]1O`, the pIC50 in test [1], in test [2] and in test [3] was less than 4.70 each time.
As to `C[C@@H]1O[C@@H](O[C@H]2[C@@H](O)[C@@H](CO)O[C@@H](O[C@H]3CC[C@]4(C)[C@H]5CC=C6[C@@H]7CC(C)(C)CC[C@]7(C(=O)O)CC[C@@]6(C)[C@]5(C)CC[C@H]4C3(C)C)[C@@H]2O)[C@H](O)[C@H](O)[C@H]1O`, the values for the pIC50 in test [1], in test [2] and in test [3] were 4.82, less than 4.70 and 4.81, respectively.
For `C[C@@H]1O[C@@H](O[C@H]2[C@H](O[C@H]3CC[C@]4(C)[C@H]5CC=C6[C@@H]7CC(C)(C)CC[C@]7(C(=O)O[C@@H]7O[C@H](CO[C@@H]8O[C@H](CO)[C@@H](O[C@@H]9O[C@@H](C)[C@H](O)[C@@H](O)[C@H]9O)[C@H](O)[C@H]8O)[C@@H](O)[C@H](O)[C@H]7O)CC[C@@]6(C)[C@]5(C)CC[C@H]4C3(C)C)OC[C@@H](O)[C@@H]2O)[C@H](O)[C@H](O)[C@H]1O`, the pIC50 was 4.98 in test [1], 5.49 in test [2] and 5.14 in test [3].
On the same counts, the results for `C[C@@H]1O[C@@H](O[C@H]2[C@H](O[C@H]3CC[C@]4(C)[C@H]5CC=C6[C@@H]7CC(C)(C)CC[C@]7(C(=O)O)CC[C@@]6(C)[C@]5(C)CC[C@H]4C3(C)C)OC[C@H](O)[C@@H]2O)[C@H](O)[C@H](O[C@@H]2O[C@H](CO)[C@@H](O)[C@H](O)[C@H]2O)[C@H]1O` are 4.78, 5.21 and 4.92.
As for `COc1cccc2c1C(=O)c1c(O)c3c(c(O)c1C2=O)C[C@@](O)(C(=O)CO)C[C@@H]3O[C@H]1C[C@H](N)[C@H](O)[C@H](C)O1` [DOXORUBICIN], the pIC50 in test [1] was 6.25; in test [2], 6.05; in test [3] it was 6.12.
For the molecule `C[C@@H]1O[C@@H](O[C@H]2[C@H](O[C@H]3CC[C@]4(C)[C@H]5CC=C6[C@@H]7CC(C)(C)CC[C@]7(C(=O)O)CC[C@@]6(C)[C@]5(C)CC[C@H]4C3(C)C)OC[C@H](O)[C@@H]2O)[C@H](O)[C@H](O[C@@H]2OC[C@@H](O[C@@H]3O[C@H](CO)[C@@H](O)[C@H](O)[C@H]3O)[C@H](O)[C@H]2O)[C@H]1O`, the pIC50 was less than 4.70 in test [1], 5.38 in test [2] and 4.66 in test [3].
For the molecule `C[C@@H]1O[C@@H](O[C@H]2[C@H](O[C@H]3CC[C@]4(C)[C@H]5CC=C6[C@@H]7CC(C)(C)CC[C@]7(C(=O)O)CC[C@@]6(C)[C@]5(C)CC[C@H]4C3(C)C)OC[C@@H](O)[C@@H]2O)[C@H](O)[C@H](O[C@@H]2OC[C@@H](O)[C@H](O)[C@H]2O)[C@H]1O`, the values for the pIC50 in test [1], in test [2] and in test [3] were 4.94, 5.35 and 5.20, respectively.
Take `C[C@@H]1O[C@H](O[C@H]2[C@H](O[C@H]3CC[C@]4(C)[C@H]5CC=C6[C@@H]7CC(C)(C)CC[C@]7(C(=O)O)CC[C@@]6(C)[C@]5(C)CC[C@H]4C3(C)C)OC[C@H](O)[C@@H]2O)[C@H](O)[C@H](O)[C@H]1O`: the pIC50 in test [1] is 4.76; in test [2] it was 5.38; in test [3], 5.11.
Regarding `C[C@@H]1O[C@@H](O[C@H]2[C@H](O[C@H]3CC[C@]4(C)[C@H]5CC=C6[C@@H]7CC(C)(C)CC[C@]7(C(=O)O)CC[C@@]6(C)[C@]5(C)CC[C@H]4C3(C)C)OC[C@H](O)[C@@H]2O)[C@H](O)[C@H](O)[C@H]1O`, the values for the pIC50 in test [1], in test [2] and in test [3] were 4.80, 5.04 and 5.08, respectively.
Consider `C[C@@H]1O[C@@H](O[C@H]2[C@H](O)[C@@H](O)[C@H](OC[C@H]3O[C@@H](OC(=O)[C@]45CCC(C)(C)C[C@H]4C4=CC[C@@H]6[C@@]7(C)CC[C@H](O[C@@H]8OC[C@@H](O)[C@H](O)[C@H]8O)C(C)(C)[C@@H]7CC[C@@]6(C)[C@]4(C)CC5)[C@H](O)[C@@H](O)[C@@H]3O)O[C@@H]2CO)[C@H](O)[C@H](O)[C@H]1O`, for which the pIC50 in test [1] is 4.92; in test [2], 5.24; in test [3], 4.87.
`CC1(C)CC[C@]2(C(=O)O)CC[C@]3(C)C(=CC[C@@H]4[C@@]5(C)CC[C@H](O[C@@H]6O[C@H](CO)[C@@H](O)[C@H](O)[C@H]6O[C@@H]6O[C@H](CO)[C@@H](O)[C@H](O)[C@H]6O)C(C)(C)[C@@H]5CC[C@]43C)[C@@H]2C1` [ACUTOSIDE A]: the pIC50 is 4.82 in test [1], 4.90 in test [2] and 4.99 in test [3].
`C[C@@H]1O[C@@H](O[C@H]2[C@H](O[C@H]3CC[C@]4(C)[C@H]5CC=C6[C@@H]7CC(C)(C)CC[C@]7(C(=O)O)CC[C@@]6(C)[C@]5(C)CC[C@H]4C3(C)C)OC[C@@H](O)[C@@H]2O)[C@H](O)[C@H](O[C@@H]2O[C@H](CO)[C@@H](O[C@@H]3O[C@H](CO)[C@@H](O)[C@H](O)[C@H]3O)[C@H](O)[C@H]2O)[C@H]1O`: the pIC50 was 5.11 in test [1], 5.60 in test [2] and 5.21 in test [3].
On the same counts, the results for `C[C@@H]1O[C@@H](O[C@H]2[C@H](O[C@H]3CC[C@]4(C)[C@H]5CC=C6[C@@H]7CC(C)(C)CC[C@]7(C(=O)O[C@@H]7O[C@H](CO[C@@H]8O[C@H](CO)[C@@H](O)[C@H](O)[C@H]8O)[C@@H](O)[C@H](O)[C@H]7O)CC[C@@]6(C)[C@]5(C)CC[C@H]4C3(C)C)OC[C@@H](O)[C@@H]2O)[C@H](O)[C@H](O[C@@H]2O[C@H](CO)[C@@H](O)[C@H](O)[C@H]2O)[C@H]1O` are less than 4.70, less than 4.70 and less than 4.70.
